Only some compounds are listed: those with a hit (about 1.8% of all), similar ones and a draw of the others.
M4 antag: antagonists of human muscarinic M4 receptor (CHRM4); P08173; CHO-hM4 cells, ACh EC80, Fluo-8 calcium fluorescence; inhibition, % at 3 µM; 360,000 compounds, 0.73% hits; AID 624125;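 active means inhibition above its plate's cutoff, the mean inhibition of sample wells plus 3 SD, cut at about 27% in these data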;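 further: 0% = acetylcholine EC80 with DMSO and 100% = DMSO without agonist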
M5 antag: blocks acetylcholine activation of human M5 receptor | P08912 | CHO-hM5 cells, Fluo-8 calcium fluorescence, ACh EC80 | inhibition, % at 3 µM | 360,000 compounds, 0.59% hits | AID 624040;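 active means inhibition above a per-plate cutoff, the mean of that plate's test compounds plus 3 SD, cut at about 27% in these data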;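 further: 0% = acetylcholine EC80 with DMSO and 100% = DMSO without agonist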
Target sequence (P08912 whole entry, looked up): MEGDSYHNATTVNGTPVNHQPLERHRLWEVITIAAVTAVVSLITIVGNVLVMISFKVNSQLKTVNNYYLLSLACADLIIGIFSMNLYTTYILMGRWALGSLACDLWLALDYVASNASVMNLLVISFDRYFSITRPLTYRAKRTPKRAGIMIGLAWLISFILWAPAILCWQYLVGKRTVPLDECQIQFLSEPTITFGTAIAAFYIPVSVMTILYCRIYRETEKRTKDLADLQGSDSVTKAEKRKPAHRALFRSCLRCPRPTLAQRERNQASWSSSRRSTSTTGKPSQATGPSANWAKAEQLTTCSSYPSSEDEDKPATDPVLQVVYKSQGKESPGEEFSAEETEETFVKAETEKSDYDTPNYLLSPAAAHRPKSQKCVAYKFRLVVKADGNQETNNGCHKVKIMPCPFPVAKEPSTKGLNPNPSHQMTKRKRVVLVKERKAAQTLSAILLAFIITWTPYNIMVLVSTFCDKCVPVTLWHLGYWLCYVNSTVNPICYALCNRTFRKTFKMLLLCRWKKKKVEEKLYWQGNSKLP
M5 ag: agonists of human muscarinic M5 receptor (CHRM5); CHO-K1 hM5 cells, Fluo-8 calcium fluorescence; 0% DMSO wells, 100% maximal acetylcholine response; 360,000 compounds, 0.19% hits; activation, % at 3 µM; P08912; AID 624037;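 active means activation above the run's mean over test compounds plus 3 SD, cut at about 23% in these data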;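 further: signal is peak over basal fluorescence ratio across the kinetic read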
CHRM4 agonist: CHRM4 agonism in calcium assay; P08173; activation, % at 3 µM; 360,000 compounds, 0.14% hits; AID 624127; CHO-K1 hM4/Gqi5, Fluo-8 calcium fluorescence; vehicle 0%, full acetylcholine response 100%;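 active means activation above the run mean over all test wells plus 3 SD, cut at about 32% in these data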;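 further: peak over basal fluorescence ratio per well then scaled between controls; 0% = DMSO wells and 100% = acetylcholine at EC100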
CHRM5 PAM: positive allosteric modulators of human muscarinic M5 receptor. P08912. CHO-K1 hM5, Fluo-8 calcium, ACh EC20 PAM; 0% = ACh EC20, 100% = ACh EC100. activation, % at 3 µM. 360,000 compounds, 0.3% hits. AID 624038;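 active means activation above the run cutoff, the mean activation of all test compounds plus 3 SD, cut at about 18% in these data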
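Probe or stimulus: acetylcholine, EC20 level; Assay system: human M5 receptor in CHO-K1 cells; Schedule: compound preincubation 140 s before EC20 acetylcholine addition; Technique: intracellular calcium via Fluo-8 fluorescence; Dosing: single-point, 3 µM nominal; Read-out basis: percent activation from peak-over-basal fluorescence ratio, scaled EC20-to-EC100 acetylcholine; Repeats: one well per compound, no replicates.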
M4 PAM: potentiates acetylcholine response at human M4 receptor | P08173 | CHO-K1 hM4/Gqi5, Fluo-8 calcium fluorescence, ACh EC20; 0% = ACh EC20, 100% = maximal ACh | activation, % at 3 µM | 360,000 compounds, 0.4% hits | AID 624126;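 active means activation above its plate's cutoff, the mean activation of sample wells plus 3 SD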
* hit, by the source's call.

CCCCC(c1nnnn1C(C)C)N1CCN(C(=O)c2ccco2)CC1 (stereo not given) was read as M4 antag -3, M5 antag 7, M5 ag 0, CHRM4 agonist 1, CHRM5 PAM 3 and M4 PAM -3.
For CCCNC(=O)CN1CCC(c2nc3ccccc3[nH]2)CC1 the results were M4 antag -5, M5 antag -3, M5 ag 0, CHRM4 agonist 1, CHRM5 PAM 8 and M4 PAM 2.
For COc1ccc(Cl)cc1NC(=O)C1CCN(C(=O)C2CC(=O)N(c3ccc(C)cc3)C2)CC1 (stereo not given) the results were M4 antag 0, M5 antag 6, M5 ag -2, CHRM4 agonist 2, CHRM5 PAM -3 and M4 PAM -3.
`COC(=O)CSc1nc(-c2ccccc2)nc2ccc(F)cc12` gave M4 antag -2, M5 antag 2, M5 ag 2, CHRM4 agonist 1, CHRM5 PAM 3 and M4 PAM 9.
Screening O=C(O)CC(c1ccccc1)N1C(=O)c2cccc([N+](=O)[O-])c2C1=O (stereo not given) returned M4 antag -8, M5 antag -5, M5 ag 2, CHRM4 agonist 1, CHRM5 PAM -2 and M4 PAM 2.
For Brc1cccc(-c2nc3c4ccccc4ccn3c2Cc2ccsc2)c1 the results were M4 antag 7, M5 antag 5, M5 ag -3, CHRM4 agonist -2, CHRM5 PAM -3 and M4 PAM -8.
Screening CN(C)CCCC1(O)c2ccccc2CCc2ccccc21 returned M4 antag 10, M5 antag 10, M5 ag -7, CHRM4 agonist 11, CHRM5 PAM -17 and M4 PAM -14.
COc1ccc(CCNC(=O)c2ccc3c(c2)N(Cc2ccc(C)cc2)CCS3)cc1OC was read as M4 antag 6, M5 antag 39*, M5 ag -9, CHRM4 agonist 5, CHRM5 PAM -16 and M4 PAM -9.
`COc1ccc(NC(=O)C2CCN(c3nc(-c4ccc(OC)cc4)no3)CC2)cc1` gave M4 antag -5, M5 antag -2, M5 ag 1, CHRM4 agonist 2, CHRM5 PAM 0 and M4 PAM -1.
CCOC(=O)C1CCCN(CC(=O)c2ccc(F)cc2)C1 (stereo not given) was read as M4 antag 2, M5 antag 18, M5 ag 27*, CHRM4 agonist 15, CHRM5 PAM -22 and M4 PAM -12.
CN(C)c1cc2c(c(N(C)C)c1)C(=O)c1ccccc1C2=O was read as M4 antag -12, M5 antag -11, M5 ag -10, CHRM4 agonist 4, CHRM5 PAM 3 and M4 PAM 20*.
C=Cn1cc[n+](CC(=O)c2ccc(OC)cc2)c1 was read as M4 antag 1, M5 antag 13, M5 ag -7, CHRM4 agonist 0, CHRM5 PAM -7 and M4 PAM 0.
`O=C(CN1C(=O)NC2(CCCC2)C1=O)NNC(=O)c1ccc(Br)cc1` gave M4 antag -16, M5 antag 0, M5 ag 4, CHRM4 agonist 1, CHRM5 PAM 0 and M4 PAM 25*.
Screening Cc1ccc(S(=O)(=O)N2CCC(=O)N(CCOC(=O)Nc3cccc(Cl)c3)CC2)cc1 returned M4 antag 0, M5 antag -86, M5 ag 12, CHRM4 agonist 10, CHRM5 PAM 30* and M4 PAM 9.
For Cn1c(-c2ccc3c(c2)OCO3)cnc1NCc1cccc(Cl)c1 the results were M4 antag 32*, M5 antag 12, M5 ag -7, CHRM4 agonist 2, CHRM5 PAM -20 and M4 PAM -25.
COc1cccc(N2CCN(c3ncnc4c3cnn4-c3ccc(C)cc3C)CC2)c1 was read as M4 antag 47*, M5 antag 47*, M5 ag 7, CHRM4 agonist 26, CHRM5 PAM -24 and M4 PAM -11.
Screening CC(SCC(=O)Nc1ccc(F)cc1)c1nc2ccccc2c(=O)[nH]1 (stereo not given) returned M4 antag -11, M5 antag -14, M5 ag 0, CHRM4 agonist 2, CHRM5 PAM 22* and M4 PAM 11.
Screening Cc1c(Cl)c([N+](=O)[O-])nn1CCCC(=O)Nc1c(C)n(C)n(-c2ccccc2)c1=O returned M4 antag 27*, M5 antag 17, M5 ag -19, CHRM4 agonist 1, CHRM5 PAM -31 and M4 PAM -42.
`CC(C)c1ccc(NC(=O)C2CC(=O)N(C3CCCC3)C2)cc1` (stereo not given) gave M4 antag -19, M5 antag 6, M5 ag -3, CHRM4 agonist 4, CHRM5 PAM -3 and M4 PAM 18*.
Screening CC(C)[C@@H]1CC[C@@H](C)C[C@H]1OC(=O)C[n+]1cc(-c2ccc(Cl)cc2)n2c1CCCCC2 returned M4 antag 42*, M5 antag 77*, M5 ag -19, CHRM4 agonist 1, CHRM5 PAM -32 and M4 PAM -51.
Screening COC(=O)C[C@H]1C=C[C@H](NC(=O)Nc2ccccc2)[C@@H](CO)O1 returned M4 antag -1, M5 antag 3, M5 ag 1, CHRM4 agonist 0, CHRM5 PAM 2 and M4 PAM -2.
Screening O=C(c1ccc2c(=O)n3c(nc2c1)CCCCC3)N1CCN(C(c2ccccc2)c2ccccc2)CC1 returned M4 antag 64*, M5 antag -4, M5 ag -7, CHRM4 agonist 1, CHRM5 PAM -13 and M4 PAM -15.
Cc1ccc(Cl)cc1N1CCN(C(=O)C2CCN(S(=O)(=O)c3cccnc3)CC2)CC1 was read as M4 antag 7, M5 antag 11, M5 ag 9, CHRM4 agonist 17, CHRM5 PAM -10 and M4 PAM 0.
Cc1ccc2nc(-c3ccc(NC(=S)NC(=O)CC(C)C)cc3)sc2c1 was read as M4 antag -1, M5 antag -6, M5 ag 0, CHRM4 agonist 0, CHRM5 PAM -1 and M4 PAM 10.
Screening COC(=O)c1c(C)oc2ccc(N(C(=O)c3ccncc3)S(=O)(=O)c3ccc4ccccc4c3)cc12 returned M4 antag 33*, M5 antag 25, M5 ag 1, CHRM4 agonist 7, CHRM5 PAM -15 and M4 PAM -10.
`CCCCNC(=O)NS(=O)(=O)c1ccc(C)cc1` gave M4 antag -5, M5 antag 1, M5 ag 15, CHRM4 agonist 1, CHRM5 PAM -7 and M4 PAM -1.
